T cruzi repl = T. cruzi replication inhibition; T. cruzi beta-gal in NIH3T3, luminescence, 90 h; inhibition, % (test concentration not listed); hit rate 1.4% among 300,000;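 active = mean inhibition across valid replicates above about 55%, limit read from the data; inconclusive = mean below that limit but half or more replicates reach it; inactive = mean below it, under half of replicates reach it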;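 also: signal also drops with host cell toxicity which is not excluded here; 0% = plate median of DMSO wells and 100% = zero luminescence signal; higher percent means less beta-gal luminescence so fewer parasites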
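Assay system: NIH/3T3 host cells with β-galactosidase reporter T. cruzi; input: 5,000 host fibroblasts per well; compound: single 50 nL compound addition per well in DMSO; timing: ≥90 h infection period, 3 h prior cell attachment; measured by: GalScreen β-gal luminescence, detergent lysis, 60 min; evaluation: percent inhibition of parasite-derived β-gal signal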
Hsp70 act = Hsp70 transcriptional activation, primary screen; hit rate 0.04% among 200,000; HeLa Hsp70 promoter luciferase reporter, luminescence; scaled: vehicle 0, proteasome-inhibitor control 100%; activation, % at 10 µM; AID 1203;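 active = activation above the mean across all tested compounds plus 3 SD, cutoff set per campaign, cut at about 5.5% in these data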;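 also: 100% = MG132 at 30 µM as the positive control and 0% = DMSO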
HSF1 inhib = HSF1 inhibition; NIH3T3-HGL HSE-luciferase, MG132-induced, luminescence 8 h; active compounds read low; activity change, negative = inhibition, % at 7.5 µM (by protocol); hit rate 0.77% among 300,000;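 active = more than half of replicate wells show activity change below -50%, luminescence cut by over half; inconclusive = some wells, but at most half, below -50%; inactive = no replicate well below -50%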;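 also: luciferase reports HSF-1 transcriptional activity via heat shock element; 0% = median of DMSO wells and -100% = zero luminescence signal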
HSF1 activator = increases HSF-1 driven luciferase reporter signal | NIH3T3-HGL HSF-1 luciferase reporter, MG132, 8 h; 100% = twice DMSO control signal | activation, % at 9 µM | hit rate 1.7% among 300,000;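 active = mean replicate activation of at least 50% with a set share of replicates each reaching 50%; inconclusive = only one of those two conditions met; inactive = mean below 50% and too few replicates reaching it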;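 also: 0% = median of the neutral control wells and 100% = twice that signal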
Lmaj promast = inhibitors of Leishmania major promastigote growth. Leishmania major promastigotes, resazurin fluorescence viability. inhibition, % at 10 µM. hit rate 9% among 200,000. AID 1063; in the data active = inhibition above about 50%;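 also: promastigotes grown with compound for 44 hours at 28 °C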
Numbers without * were called inactive; ? = inconclusive; . = not tested or not shown. Shown is part of a subset that was picked to be rich in hits.

SMILES | T cruzi repl | Hsp70 act | HSF1 inhib | HSF1 activator | Lmaj promast
O=C(Nc1cccc(Cl)c1)Nc1ccccc1-n1ccnc1 | 56.6* | 0.0 | -0.1 | 0.1 | 73.8*
CCOc1cc(N2CCOCC2)c(OCC)cc1NC(=O)c1c(-c2ccccc2Cl)noc1C | 8.2 | -0.3 | 8.9 | 8.9 | 17.0
NC(=O)c1ccc(NC(=O)COC(=O)C2(c3ccccc3F)CCCC2)cc1 | 9.1 | -0.2 | 2.8 | -5.1 | -0.4
Cc1ccc(NC(=O)CN2C(=O)NC(C)(CCc3ccccc3)C2=O)cc1 (stereo not given) | 7.6 | -0.2 | 3.6 | -4.8 | 7.6
CCOC(=O)C1CCCN(CC(=O)NC2=Nc3ccccc3N=C(C)C2c2ccccc2)C1 (stereo not given) | 2.7 | -0.1 | 8.1 | 9.2 | 38.2
CCOc1cc(C(=O)NC(=S)Nc2ccc(Cl)c(C(=O)O)c2)cc(OCC)c1OCC | 3.2 | . | -5.3 | -5.9 | .
COc1ccc(-c2cn3cccnc3n2)cc1NC(=O)c1cccs1 | -2.7 | 0.1 | 0.0 | -0.1 | 97.1*
CC(Cc1cccnc1)NC(=O)c1cc(COc2ccc(F)cc2Cl)on1 (stereo not given) | 2.2 | . | -0.8 | -4.0 | .
CCOC(=O)c1c(C)n(C)c2ccc(OC)c(NC(=O)CCN3CCC(Cc4ccccc4)CC3)c12 | 6.7 | . | 0.8 | 13.9 | .
COc1cc(NC(=O)c2cc(S(=O)(=O)N3CCCCC3)c[nH]2)cc(OC)c1 | -6.0 | . | -1.7 | -4.1 | .
COCC(C)n1c(C)cc(C(=O)COC(=O)/C=C/c2cccc(F)c2)c1C (stereo not given) | 0.5 | -0.1 | 9.4 | 6.7 | -6.8
COc1cccc(-c2nc(NCc3cccnc3)c3ccccc3n2)c1O | 19.7 | . | 8.0 | 28.5 | .
CCN(CC)C(=O)C1CCCN(c2ncnc3c2cnn3-c2ccc(Cl)cc2)C1 (stereo not given) | 28.7 | . | -42.0 | -44.9 | .
OCCC1CN(Cc2nc3c(s2)CCCC3)CCN1Cc1ccccc1 (stereo not given) | 39.8 | . | 2.3 | 8.8 | .
O=C(NC(=S)Nc1ccc(NC(=O)c2cccs2)cc1)c1cc2ccccc2o1 | 3.2 | 0.0 | -7.0 | 14.2 | 85.3*
NNC(=S)NC1CC2CC1C1C=CCC21 (stereo not given) | -18.7 | . | -54.0* | -63.3 | .
CCN(CC)CCCNC(=O)C1CCC(CNS(=O)(=O)c2ccc(Cl)cc2)CC1 (stereo not given) | 22.9 | . | -67.3* | -73.1 | .
CCOCCCNc1nc(=S)[nH]c2cc(OC)c(OC)cc12 | 3.2 | 0.1 | -5.6 | -9.5 | 66.9*
C=CCN1C=C/C(=C\C=C(C#N)C#N)c2ccccc21 | 36.2 | -0.1 | 0.8 | 9.1 | 69.8*
O=C1C(NS(=O)(=O)c2cccs2)=C(N2CCOCC2)C(=O)c2ccccc21 | -14.8 | . | 16.9 | 33.6 | .
CCOC(=O)c1cnc2ccc(C)cc2c1NCCO | 0.7 | -0.4 | -6.7 | -8.8 | 13.6
O=C(c1cc2nc(-c3ccc(F)cc3)cc(C(F)(F)F)n2n1)N1CCCCC1c1cccnc1 (stereo not given) | 94.9* | -0.2 | -14.9 | 4.2 | 96.2*
COc1ccc(-c2cn[nH]c2-c2ccc(OCc3ccccc3F)cc2O)cc1OC | 10.6 | . | -0.2 | 2.0 | .
O=C(Nc1cccc(Cl)c1)N(Cc1nc2ccccc2c(=O)[nH]1)C1CCCC1 | 4.6 | -0.3 | 17.5 | 54.4* | 2.0
CCOC(=O)c1c2c(n(C)c1COC)C(=O)C(=O)c1ccc(Br)cc1-2 | -13.8 | -0.1 | -3.0 | 27.2 | 99.6*
SMILES | T cruzi repl | Hsp70 act | HSF1 inhib | HSF1 activator | Lmaj promast
COC(=O)c1cc(C(=O)Nc2ccc(S(=O)(=O)NC(C)(C)C)cc2)cc([N+](=O)[O-])c1 | 56.2* | -0.2 | -2.9 | -14.9 | 99.3*
COc1ccc(OC)c(N=C2SCCCN2C(=O)c2ccc(N3C(=O)CCC3=O)cc2)c1 | -2.6 | . | -68.4* | -76.3 | .
CCc1cc(C(=O)c2ccc(OC)cc2)c(N)s1 | 11.6 | . | 30.5 | 59.0* | .
Fc1cccc(COc2ccccc2CNc2ccccc2)c1 | -12.5 | -0.5 | -8.9 | 21.9 | 0.4
CC1=CC(C)[C@H](/C=N/n2c(=O)[nH]c3c([nH]c4ccc(Br)cc43)c2=O)C(C)C1 (stereo not given in full) | 63.7* | 0.2 | -1.1 | 25.2 | 14.2
Cc1c(-n2cc(C(=O)c3ccccc3O)cc(C#N)c2=O)c(=O)n(-c2ccccc2)n1C | -0.7 | 0.2 | 72.2 | 109.5* | -0.5
COCCn1c(-c2ccc(OC)cc2)nc2ccccc21 | -5.0 | -0.3 | 3.4 | 4.5 | 56.0*
COc1ccc(NC(=O)CCc2nnc3ccc(N4CCC(C)CC4)nn23)cc1OC | -10.5 | . | -71.3* | -77.6 | .
CC(=O)N1CCN(c2ccc(NC(=O)c3ccccc3Cl)cc2)CC1 | 3.5 | . | 1.6 | -17.2 | .
CCOC(=O)Cc1csc(NC(=O)c2cc3c(s2)CCCC3)n1 | -11.9 | -0.3 | 8.4 | -9.6 | 91.2*
CCOC(=O)c1c(NC(=O)COC(=O)c2nccnc2N)sc(C(=O)N(C)C)c1C | 1.0 | . | -50.5* | -62.5 | .
Nc1nnc(/C=C/c2ccccc2Cl)s1 | 3.4 | . | 34.9 | 69.6* | .
O=C(Nc1nc(-c2ccc(S(=O)(=O)N3CCCCCC3)cc2)cs1)c1cccs1 | 70.3* | -0.4 | -1.1 | -4.5 | 22.3
CC1CCCN(c2ncnc3c2cnn3-c2ccc(Cl)cc2)C1 (stereo not given) | 23.4 | . | -90.2* | -91.7 | .
C/C(CC(=O)Nc1ccc2c(c1)OCCO2)=N\NC(=O)COc1ccc(Cl)c(C)c1 | -20.3 | . | -1.7 | -9.7 | .
COc1ccc(CNC2CCCc3ccccc32)cc1OC (stereo not given) | 5.3 | -0.2 | 2.7 | -5.9 | 13.2
Cc1cccc2cc(C(c3nnnn3CC3CCCO3)N3CCc4ccccc4C3)c(=O)[nH]c12 (stereo not given) | . | 0.1 | . | . | 26.6
CCOC(=O)c1cc2c(=O)n3ccccc3nc2n(Cc2ccco2)c1=NC(=O)c1ccccc1OC | 5.7 | -0.1 | 49.0 | 100.3* | 23.0
Cc1ccc(CN2[C@@H](CC3CCCCC3)COCCS2(=O)=O)cc1 | 3.3 | . | 5.4 | 5.3 | .
Cc1cn(C(=O)c2ccccc2)c(=S)n1-c1ccc(Cl)cc1 | 29.4 | -0.4 | 11.8 | -0.1 | 84.7*
O=C1CC(N2C(=O)/C(=C/C=C/c3ccccc3)SC2=S)C(=O)N1c1ccccc1 (stereo not given) | 9.8 | -0.3 | 28.1 | 83.2* | 56.2*
Cc1ccc(S(=O)(=O)NC2c3cccc4cccc(c34)C2Sc2ncccn2)cc1 (stereo not given) | 38.1 | -0.4 | -10.5 | 3.2 | 13.7
COc1ccc(CCN2CC(C(=O)NCCc3cn[nH]c3)CCC2=O)cc1 (stereo not given) | -11.4 | . | -4.3 | -2.7 | .
Cc1ccc(S(=O)(=O)CC(=O)Nc2cc(C)on2)cc1 | -2.9 | . | 3.3 | -14.1 | .
CC(COc1ccccc1)N1CCC(CO)(CCc2ccccc2)CC1 (stereo not given) | 29.1 | 1.5 | 6.4 | 8.4 | 97.4*
SMILES | T cruzi repl | Hsp70 act | HSF1 inhib | HSF1 activator | Lmaj promast
Cc1ccc(S(=O)(=O)CCC(=O)c2ccc(O)cc2O)cc1 | 36.2 | -0.3 | 1.4 | 19.8 | 100.5*
O=C(CCC1CCCN(Cc2ccc3c(c2)OCCO3)C1)NCc1ccc(F)c(F)c1 (stereo not given) | 61.8* | -0.2 | 9.7 | -3.7 | 73.1*
CN(CCn1ccnc1)Cc1cn(-c2ccccc2)nc1-c1ccc2c(c1)OCO2 | 19.5 | 0.2 | 2.9 | 39.0 | 93.6*
O=C(NCc1ccc(Cl)cc1)C1CCN(c2nnc(N3CCCC3=O)s2)CC1 | -1.8 | . | 3.5 | 11.0 | .
COc1cccc(-c2nc(N3CCN(c4ccccc4)CC3)c3ccccc3n2)c1O | 22.0 | -0.3 | 35.2 | 65.8* | 2.4
O=C(OCN1C(=O)c2ccccc2C1=O)c1cccc(S(=O)(=O)N2CCOCC2)c1 | -3.3 | . | 8.9 | 8.5 | .
Cc1ccc(S(=O)(=O)N2CCC(C(=O)OCc3ccc([N+](=O)[O-])cc3)CC2)cc1 | -10.9 | -0.2 | -4.4 | 2.7 | -4.5

High-throughput results deposited in PubChem by several laboratories.
